# Laboratory results as given in ChEMBL document CHEMBL3997766, “Synthesis and pre-clinical studies of new amino-acid ester thiazolide prodrugs” (Eur J Med Chem, 2017).
# Tests used:
# [1] = Prodrug activation at room temperature after 3 weeks assessed as tizoxanide formation by NMR method
# Rattus norvegicus [2] = test: Elimination half life in Sprague-Dawley rat assessed as RM-4848 level in plasma at 30 mg/kg, po administered as single dose; type: ADME, organism-based; conditions: in vivo
# How it was run: (§1)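 Rats in groups of three received one compound as a single oral dose (30 mg/kg) or a single intravenous injection (6 mg/kg), with four compounds studied separately. Serial blood samples were drawn at 5, 10, 15 and 30 min and at 1, 2, 4, 8, 23 and 24 h post-dose. Plasma parent drug and metabolites were quantified and PK parameters were derived.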
# Rattus norvegicus [3] = test: Cmax in Sprague-Dawley rat assessed as RM-4848 level in plasma at 30 mg/kg, po administered as single dose; type: ADME, organism-based; set-up: dose 30 mg/kg, route oral; conditions: in vivo; how it was run: as §1
# Rattus norvegicus [4] = test: AUC (0 to t) in Sprague-Dawley rat assessed as RM-4848 level in plasma at 30 mg/kg, po administered as single dose; type: ADME, organism-based; conditions: in vivo; how it was run: as §1
# Rattus norvegicus [5] = test: Cmax in Sprague-Dawley rat assessed as RM-4848-glucuronide level in plasma at 30 mg/kg, po administered as single dose; type: ADME, organism-based; set-up: dose 30 mg/kg, route oral; conditions: in vivo; how it was run: as §1
# Rattus norvegicus [6] = test: AUC (0 to t) in Sprague-Dawley rat assessed as RM-4848-glucuronide level in plasma at 30 mg/kg, po administered as single dose; type: ADME, organism-based; conditions: in vivo; how it was run: as §1
# Rattus norvegicus [7] = test: Elimination half life in Sprague-Dawley rat assessed as RM-4848-glucuronide level at 30 mg/kg, po administered as single dose; type: ADME, organism-based; conditions: in vivo; how it was run: as §1
# Rattus norvegicus [8] = test: Oral bioavailability in Sprague-Dawley rat assessed as RM-4848 level in plasma at 30 mg/kg administered as single dose; type: ADME, organism-based; conditions: in vivo
# How it was run: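 Groups of three rats received a single oral dose (30 mg/kg) or intravenous dose (6 mg/kg), with serial blood sampling from 5 min to 24 h. Absolute bioavailability came from the AUC after oral versus intravenous dosing, with the AUC corrected for dose to 30 mg/kg.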
# Rattus norvegicus [9] = test: Cmax in Sprague-Dawley rat assessed as RM-4848 level in plasma at 6 mg/kg, iv administered as single dose; type: ADME, organism-based; set-up: dose 6 mg/kg, route intravenous; conditions: in vivo; how it was run: as §1
# Rattus norvegicus [10] = test: AUC (0 to t) in Sprague-Dawley rat assessed as RM-4848 level in plasma at 6 mg/kg, iv administered as single dose; type: ADME, organism-based; conditions: in vivo; how it was run: as §1
# Rattus norvegicus [11] = test: Cmax in Sprague-Dawley rat assessed as RM-4848-glucuronide level at 6 mg/kg, iv administered as single dose; type: ADME, organism-based; set-up: dose 6 mg/kg, route intravenous; conditions: in vivo; how it was run: as §1
# Rattus norvegicus [12] = test: AUC (0 to t) in Sprague-Dawley rat assessed as RM-4848-glucuronide level at 6 mg/kg, iv administered as single dose; type: ADME, organism-based; conditions: in vivo; how it was run: as §1
# Plasma [13] = test: Drug metabolism in Sprague-Dawley rat assessed as RM-4848 formation in plasma at 30 mg/kg, po administered as single dose measured at 0.083 to 4 hrs post dose; type: ADME, organism-based; conditions: in vivo; how it was run: as §1
# Plasma [14] = test: Drug metabolism in Sprague-Dawley rat assessed as RM-4848-glucuronide formation in plasma at 30 mg/kg, po administered as single dose; type: ADME, organism-based; conditions: in vivo; how it was run: as §1
# Rattus norvegicus [15] = test: Tmax in Sprague-Dawley rat assessed as RM-4848 level in plasma at 6.2 mg/kg, iv; type: ADME, organism-based; conditions: in vivo
# How it was run: (§2)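 Rats in groups of three got a single oral dose (30 mg/kg) or a single intravenous injection (6 mg/kg). Serial blood samples were taken at 5, 10, 15 and 30 min and at 1, 2, 4, 8, 23 and 24 h post-dose for plasma drug and glucuronide levels. Bioavailability came from oral versus intravenous AUC after dose correction to 30 mg/kg.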
# Rattus norvegicus [16] = test: Tmax in Sprague-Dawley rat assessed as RM-4848-glucuronide level in plasma at 6.2 mg/kg, iv; type: ADME, organism-based; conditions: in vivo; how it was run: as §2
# Rattus norvegicus [17] = test: Tmax in Sprague-Dawley rat assessed as RM4848-glucuronide level in plasma at 30 mg/kg, po administered as single dose; type: ADME, organism-based; conditions: in vivo; how it was run: as §2
# Rattus norvegicus [18] = test: Elimination half life in Sprague-Dawley rat assessed as RM-4848 level in plasma at 6.2 mg/kg, iv; type: ADME, organism-based; conditions: in vivo
# Plasma [19] = test: Drug metabolism in Sprague-Dawley rat assessed as RM-4848-glucuronide formation in plasma at 6.2 mg/kg, iv at 0.083 hrs post dose; type: ADME, organism-based; conditions: in vivo
# Rattus norvegicus [20] = test: Elimination half life in Sprague-Dawley rat assessed as RM-4848-glucuronide level at 6.2 mg/kg, iv; type: ADME, organism-based; conditions: in vivo
# [21] = Drug excretion in po dosed human urine; type: ADME, organism-based; conditions: read-out: Drug excretion
# [22] = Drug excretion in po dosed human faeces; type: ADME, organism-based, Feces; conditions: read-out: Drug excretion
# [23] = Oral bioavailability in human; type: ADME, organism-based; conditions: in vivo
# Plasma [24] = test: Drug metabolism in Sprague-Dawley rat assessed as tizoxanide-glucuronide formation in plasma at 30 mg/kg, po administered as single dose measured after 5 mins; type: ADME, organism-based; conditions: in vivo
# How it was run: (§3)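 Plasma tizoxanide and tizoxanide glucuronide were measured and PK parameters derived. AUCs were dose-corrected to 30 mg/kg for bioavailability.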
# Rattus norvegicus [25] = test: Cmax in Sprague-Dawley rat assessed as Tizoxanide level in plasma at 30 mg/kg, po administered as single dose; type: ADME, organism-based; set-up: dose 30 mg/kg, route oral; conditions: in vivo; how it was run: as §1
# Rattus norvegicus [26] = test: AUC (0 to t) in Sprague-Dawley rat assessed as Tizoxanide level at 30 mg/kg, po administered as single dose; type: ADME, organism-based; conditions: in vivo; how it was run: as §3
# Rattus norvegicus [27] = test: Cmax in Sprague-Dawley rat assessed as Tizoxanide level in plasma at 6 mg/kg, iv administered as single dose; type: ADME, organism-based; set-up: dose 6 mg/kg, route intravenous; conditions: in vivo; how it was run: as §1
# Rattus norvegicus [28] = test: Elimination half life in Sprague-Dawley rat assessed as Tizoxanide level in plasma at 6 mg/kg, iv administered as single dose; type: ADME, organism-based; conditions: in vivo; how it was run: as §3
# Rattus norvegicus [29] = test: Cmax in Sprague-Dawley rat assessed as Tizoxanide-glucuronide level in plasma at 6 mg/kg, iv administered as single dose; type: ADME, organism-based; set-up: dose 6 mg/kg, route intravenous; conditions: in vivo; how it was run: as §1
# Rattus norvegicus [30] = test: Tmax in male Sprague-Dawley rat assessed as Tizoxanide-glucuronide level in plasma at 6 mg/kg, iv administered as single dose; type: ADME, organism-based; conditions: in vivo; how it was run: as §3
# Rattus norvegicus [31] = test: AUC (0 to t) in male Sprague-Dawley rat assessed as Tizoxanide-glucuronide level in plasma at 6 mg/kg, iv administered as single dose; type: ADME, organism-based; conditions: in vivo; how it was run: as §3
# Rattus norvegicus [32] = test: Tmax in female Sprague-Dawley rat assessed as Tizoxanide-glucuronide level in plasma at 6 mg/kg, iv administered as single dose; type: ADME, organism-based; conditions: in vivo; how it was run: as §3
# Rattus norvegicus [33] = test: Tmax in male Sprague-Dawley rat assessed as Tizoxanide level in plasma at 30 mg/kg, po; type: ADME, organism-based; conditions: in vivo; how it was run: as §3
# Rattus norvegicus [34] = test: Tmax in female Sprague-Dawley rat assessed as Tizoxanide level in plasma at 30 mg/kg, po; type: ADME, organism-based; conditions: in vivo; how it was run: as §3
# Rattus norvegicus [35] = test: Cmax in Sprague-Dawley rat assessed as tizoxanide-glucuronide level in plasma at 30 mg/kg, po administered as single dose; type: ADME, organism-based; set-up: dose 30 mg/kg, route oral; conditions: in vivo; how it was run: as §1
# Rattus norvegicus [36] = test: Tmax in male Sprague-Dawley rat assessed as tizoxanide-glucuronide level in plasma at 30 mg/kg, po administered as single dose; type: ADME, organism-based; conditions: in vivo; how it was run: as §3
# Rattus norvegicus [37] = test: Tmax in female Sprague-Dawley rat assessed as tizoxanide-glucuronide level in plasma at 30 mg/kg, po administered as single dose; type: ADME, organism-based; conditions: in vivo; how it was run: as §3
# Rattus norvegicus [38] = test: AUC (0 to t) in Sprague-Dawley rat assessed as tizoxanide-glucuronide level in plasma at 30 mg/kg, po administered as single dose; type: ADME, organism-based; conditions: in vivo; how it was run: as §3
# Rattus norvegicus [39] = test: AUC (0 to t) in Sprague-Dawley rat assessed as Tizoxanide level in plasma at 6 mg/kg, iv administered as single dose; type: ADME, organism-based; conditions: in vivo; how it was run: as §3
# Plasma [40] = test: Drug level in Sprague-Dawley rat plasma treated with RM5064 at 30 mg/kg, po administered as single dose; type: ADME, organism-based; conditions: in vivo; how it was run: as §1
# Rattus norvegicus [41] = test: Drug level in Sprague-Dawley rat treated with RM5038 at 6.4 mg/kg, iv measured at 0.25 to 1 hrs post dose; type: ADME, organism-based; conditions: in vivo
# Rattus norvegicus [42] = test: Drug level in Sprague-Dawley rat treated with RM5064 at 6.4 mg/kg, iv measured at 0.25 to 1 hrs post dose; type: ADME, organism-based; conditions: in vivo
# Plasma [43] = test: Drug level in Sprague-Dawley rat plasma treated with RM5038 at 6 mg/kg, iv administered as single dose; type: ADME, organism-based; conditions: in vivo; how it was run: as §1
compound,measurement,setting,value
CC(C)[C@H](N)C(=O)Oc1ccccc1C(=O)Nc1ncc([N+](=O)[O-])s1,Drug metabolism,[1],20%
CC(C)(C)[C@H](N)C(=O)Oc1ccccc1C(=O)Nc1ncc(Cl)s1.Cl,beta t1/2,Rattus norvegicus [2],84 to 156 min
same,Cmax,Rattus norvegicus [3],622 ng/mL
same,AUCt,Rattus norvegicus [4],715 ng·h/mL
same,Cmax,Rattus norvegicus [5],7290 ng/mL
same,AUCt,Rattus norvegicus [6],19400 ng·h/mL
same,beta t1/2,Rattus norvegicus [7],206 min
same,F,Rattus norvegicus [8],23%
same,Cmax,Rattus norvegicus [9],2650 ng/mL
same,AUCt,Rattus norvegicus [10],631 ng·h/mL
same,Cmax,Rattus norvegicus [11],5570 ng/mL
same,AUCt,Rattus norvegicus [12],7610 ng·h/mL
same,Drug metabolism,Plasma [13],Metabolite_Detected
same,Drug metabolism,Plasma [14],Metabolite_Detected
same,Tmax,Rattus norvegicus [15],4.98 min
same,Tmax,Rattus norvegicus [16],15 to 30 min
same,Tmax,Rattus norvegicus [17],30 min
same,beta t1/2,Rattus norvegicus [18],54.6 min
same,Drug metabolism,Plasma [19],Metabolite_Detected
same,beta t1/2,Rattus norvegicus [20],189 min
CC(=O)Oc1ccccc1C(=O)Nc1ncc([N+](=O)[O-])s1 [NITAZOXANIDE],dose excreted,[21],33%
same,dose excreted,[22],64%
same,bioavailability,[23],≤ 30%
same,Drug metabolism,Plasma [24],Metabolite_Detected
same,Cmax,Rattus norvegicus [25],742 ng/mL
same,AUCt,Rattus norvegicus [26],2040 ng·h/mL
same,Cmax,Rattus norvegicus [27],20500 ng/mL
same,beta t1/2,Rattus norvegicus [28],12 min
same,Cmax,Rattus norvegicus [29],11050 ng/mL
same,Tmax,Rattus norvegicus [30],24 min
same,AUCt,Rattus norvegicus [31],6500 ng·h/mL
same,Tmax,Rattus norvegicus [32],42 min
same,Tmax,Rattus norvegicus [33],42 min
same,Tmax,Rattus norvegicus [34],126 min
same,Cmax,Rattus norvegicus [35],4620 ng/mL
same,Tmax,Rattus norvegicus [36],42 min
same,Tmax,Rattus norvegicus [37],84 min
same,AUCt,Rattus norvegicus [38],15950 ng·h/mL
same,AUCt,Rattus norvegicus [39],14100 ng·h/mL
O=C(Nc1ncc(Cl)s1)c1ccccc1O[C@@H]1O[C@H](C(=O)O)[C@@H](O)[C@H](O)[C@H]1O,Drug metabolism,Plasma [40],Metabolite_Detected
same,Drug metabolism,Rattus norvegicus [41],Metabolite_Detected
same,Drug metabolism,Rattus norvegicus [42],Metabolite_Detected
same,Drug metabolism,Plasma [43],Metabolite_Detected
